Measured values published in ChEMBL document CHEMBL1139237, “Identification of inhibitors of N5-carboxyaminoimidazole ribonucleotide synthetase by high-throughput screening” (Bioorg Med Chem, 2009).
Calls of active or inactive are those of the source. No cut-off for these calls is given here.

Assays:
[1] = Inhibition of Escherichia coli N5-CAIR synthetase using variable amount of ATP and fixed aminoimidazole ribonucleotide by ATPase assay
Summary of the method: (§1)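 PK/LDH-coupled assay at 37 °C in HEPES pH 7.5, KCl, MgCl2, 0.2 mM NADH, 2.0 mM PEP, 1.0 mM NaHCO3. AIR fixed at 100 μM and ATP varied 5–250 μM. Inhibitor at 0–50 μM added with AIR to start the reaction. NADH loss followed at 340 nm, initial velocity over the first 2 min. Mode from Lineweaver-Burk plots, Ki from slope replots.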

[2] = Inhibition of Escherichia coli N5-CAIR synthetase using variable amount of aminoimidazole ribonucleotide and fixed ATP by ATPase assay
Summary of the method: as §1, with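 “NaHCO3. ATP” for “NaHCO3. AIR”, “at 1.1 mM” for “at 100 μM”, “and AIR” for “and ATP”, “loss read” for “loss followed”, “initial rate” for “initial velocity”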

[3] = biological target: T1, Bifunctional phosphoribosylaminoimidazole carboxylase/phosphoribosylaminoimidazole succinocarboxamide synthetase (Homo sapiens) (UniProt P22234); experiment: Inhibition of human AIR carboxylase: SAICAR synthetase at 200 uM by coupled assay
T1 sequence (whole entry): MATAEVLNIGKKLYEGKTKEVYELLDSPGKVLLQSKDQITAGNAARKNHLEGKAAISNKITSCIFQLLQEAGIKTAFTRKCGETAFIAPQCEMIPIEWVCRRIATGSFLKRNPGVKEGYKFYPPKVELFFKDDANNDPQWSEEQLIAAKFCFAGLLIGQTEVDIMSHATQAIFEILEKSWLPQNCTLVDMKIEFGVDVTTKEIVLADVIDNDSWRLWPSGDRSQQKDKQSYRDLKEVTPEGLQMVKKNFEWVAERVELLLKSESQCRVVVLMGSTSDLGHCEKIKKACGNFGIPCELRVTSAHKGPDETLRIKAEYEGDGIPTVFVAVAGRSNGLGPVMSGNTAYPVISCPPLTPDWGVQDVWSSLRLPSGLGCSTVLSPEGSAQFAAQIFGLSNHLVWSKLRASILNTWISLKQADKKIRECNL
Summary of the method: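 Human bifunctional AIR carboxylase:SAICAR synthetase (>95% pure by SDS-PAGE); both activities measured together by coupled assay, as described for the chicken enzyme; compounds at 200 μM.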

[4] = Inhibition of Escherichia coli N5-CAIR synthetase by phosphate assay
Summary of the method: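 E. coli enzyme in 50 mM HEPES pH 7.5, 20 mM KCl, 6.0 mM MgCl2, 100 μM ATP, diluted saturated NaHCO3. Compound at eight concentrations, 0.78–100 μM, with 50 μM AIR added, run 5 min at room temperature. Quenched with malachite green reagent, A600 read after at least 15 min. IC50 taken from Hill fit between enzyme + AIR and no-AIR controls.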

[5] = Chemical stability in aqueous solution assessed as compound decomposition after 30 mins; type: physicochemical; conditions: buffer, 0.5 h
[6] = Inhibition of Escherichia coli N5-CAIR synthetase using variable amounts of 5-aminoimidazole ribonucleotide or ATP by ATPase assay
Summary of the method: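 E. coli enzyme (168 ng) in 1 mL cuvette, 50 mM HEPES pH 7.5, 20 mM KCl, 6.0 mM MgCl2, 1.0 mM NaHCO3, PK/LDH coupling (0.2 mM NADH, 2.0 mM PEP, 4 U PK, 17 U LDH). Preincubated with ATP 3 min at 37 °C. ATP fixed 1.1 mM with AIR 5–250 μM, or AIR fixed 100 μM with ATP 5–250 μM. Start with AIR plus inhibitor (0–50 μM); A340 read at 37 °C.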

[7] = Chemical stability in aqueous solution assessed as compound decomposition after 45 mins; type: physicochemical; conditions: buffer, 0.75 h

| Compound | IC50 [4] [µM] | further results |
| --- | --- | --- |
| CCOC(=O)c1noc(C)c1-c1csc(CS(=O)(=O)c2ccc(Cl)cc2)n1 | 10 | Ki [1]: 43 µM; Ki [2]: 62 µM; Activity [3]: inactive |
| COc1cscc1C(=O)NC1(O)C(=O)c2ccccc2C1=O | 17 | – |
| CCOC(=O)C1CCN(CN2C(=O)C(=O)c3ccccc32)CC1 | 22 | – |
| O=C1C(=O)N(CN2CCN(CN3C(=O)C(=O)c4ccccc43)C2)c2ccccc21 | 69 | – |
| Cc1cc2nc3c(=O)[nH]c(=O)nc-3n(C[C@H](O)[C@H](O)[C@H](O)CO)c2cc1C | 20 | Ki [1]: 122 µM; Ki [2]: 81 µM; Activity [3]: inactive |
| Cc1cc(NC2(O)C(=O)c3ccccc3C2=O)n(C)n1 | 7.8 | – |
| O=C1C(=O)N(CN2CCOCC2)c2ccc(Br)cc21 | 23 | – |
| CCN(CC)C(=O)CN1C(=O)C(=O)c2ccccc21 | 10.5 | Ki [1]: 40 µM; Ki [2]: 29 µM; Activity [3]: inactive |
| O=C(NC1(O)C(=O)c2ccccc2C1=O)c1cccc2c1-c1ccccc1C2=O | 8.7 | – |
| COc1cc(C(F)(F)F)c(C(=O)NC2(O)C(=O)c3ccccc3C2=O)cn1 | 17 | – |
| O=C1Nc2ccc(OC(F)(F)F)cc2C1=O | 19 | – |
| CN1CCN(CN2C(=O)C(=O)c3ccccc32)CC1 | 37 | – |
| Cc1nonc1NC1(O)C(=O)c2ccccc2C1=O | 2.3 | Stability [5]: Unstable; Ki [6]: Not Active |
| Cc1nc(NC2(O)C(=O)c3ccccc3C2=O)cs1 | 5.6 | Ki [6]: Not Active; Stability [7]: Unstable |
